Measured values from ChEMBL document CHEMBL5579886, “Selective Degradation of MLK3 by a Novel CEP1347-VHL-02 PROTAC Compound Limits the Oncogenic Potential of TNBC” (J Med Chem, 2024).
The source made the active and inactive calls. The calls are words filed in the database; no cut-off is given here.

Columns and labels:
Format in all cases: cell-based
[1] = target: T1, von Hippel-Lindau disease tumor suppressor/Mitogen-activated protein kinase kinase kinase 11 (Homo sapiens, UniProt Q16584+P40337); assay: PROTAC activity at VHL/DOX-inducible MLK3 (unknown origin) overexpressed in human HCC1806 cells assessed as protein degradation at 0.25 to 1 uM measured after 24 hrs by immunoblot analysis; details: dose 0.25-1 µM
[2] = target: T1, von Hippel-Lindau disease tumor suppressor/Mitogen-activated protein kinase kinase kinase 11; assay: PROTAC activity at VHL/MLK3 in human MCF7 cells assessed as protein degradation at 1 uM measured after 24 hrs by immunoblot analysis
Method in brief: (§1)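 MCF-7 and MDA-MB-468 cells were treated for 24 h across 0.1–5 μM, with DMSO as control. MLK3 was immunoblotted and quantified as percent remaining versus concentration, from which DC50 and Dmax were derived.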

[3] = target: T1, von Hippel-Lindau disease tumor suppressor/Mitogen-activated protein kinase kinase kinase 11; assay: PROTAC activity at VHL/MLK3 in human MDA-MB-468 cells assessed as protein degradation at 1 uM measured after 24 hrs by immunoblot analysis; method in brief: as §1
[4] = target: Mitogen-activated protein kinase kinase kinase 11 (Homo sapiens) (UniProt Q16584); assay: Induction of degradation of DOX-inducible MLK3 (unknown origin) overexpressed in human MCF7 cells at 0.5 to 1 uM measured after 24 hrs by immunoblot analysis; details: dose 0.5-1 µM
[5] = target: Mitogen-activated protein kinase kinase kinase 11 (Homo sapiens) (UniProt Q16584); assay: Induction of degradation of DOX-inducible MLK3 (unknown origin) overexpressed in human MDA-MB-468 cells at 0.5 to 1 uM measured after 24 hrs by immunoblot analysis; details: dose 0.5-1 µM

T1 sequence (P40337 whole entry, looked up): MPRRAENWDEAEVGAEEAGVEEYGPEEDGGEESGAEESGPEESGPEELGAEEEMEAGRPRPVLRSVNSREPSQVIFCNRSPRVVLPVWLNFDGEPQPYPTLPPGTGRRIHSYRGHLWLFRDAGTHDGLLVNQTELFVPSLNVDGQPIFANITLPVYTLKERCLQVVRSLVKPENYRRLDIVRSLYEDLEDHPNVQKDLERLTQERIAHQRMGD
T1 sequence (Q16584 whole entry, looked up): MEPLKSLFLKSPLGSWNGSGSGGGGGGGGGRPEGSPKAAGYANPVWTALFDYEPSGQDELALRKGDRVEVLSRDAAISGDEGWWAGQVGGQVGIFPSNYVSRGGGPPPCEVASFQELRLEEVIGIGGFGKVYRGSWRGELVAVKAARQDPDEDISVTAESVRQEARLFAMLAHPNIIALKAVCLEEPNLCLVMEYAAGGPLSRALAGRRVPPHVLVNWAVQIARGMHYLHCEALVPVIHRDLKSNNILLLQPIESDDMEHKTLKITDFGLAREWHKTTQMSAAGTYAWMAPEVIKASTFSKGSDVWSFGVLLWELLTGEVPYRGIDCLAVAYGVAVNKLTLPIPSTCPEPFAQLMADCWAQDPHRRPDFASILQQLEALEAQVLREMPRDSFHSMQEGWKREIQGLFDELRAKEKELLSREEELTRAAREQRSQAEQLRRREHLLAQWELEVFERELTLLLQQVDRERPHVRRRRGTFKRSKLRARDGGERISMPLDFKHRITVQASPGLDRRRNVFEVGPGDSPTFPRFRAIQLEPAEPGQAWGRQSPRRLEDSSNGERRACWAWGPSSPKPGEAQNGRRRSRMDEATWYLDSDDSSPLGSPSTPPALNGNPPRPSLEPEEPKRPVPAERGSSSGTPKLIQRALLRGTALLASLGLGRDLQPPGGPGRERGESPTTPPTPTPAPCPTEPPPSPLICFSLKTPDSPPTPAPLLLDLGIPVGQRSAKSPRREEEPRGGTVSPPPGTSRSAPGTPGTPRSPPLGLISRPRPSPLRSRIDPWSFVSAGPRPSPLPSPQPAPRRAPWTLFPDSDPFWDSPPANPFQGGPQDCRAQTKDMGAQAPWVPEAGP
Chain of Mitogen-activated protein kinase kinase kinase 11 (Homo sapiens) (Q16584 whole entry, looked up): as above

Row | Activity [4] | Activity [5] | SMILES | Activity [1] | Activity [2] | Activity [3]
1 |  |  | CCSCc1ccc2c(c1)c1c3c(c4c5cc(CSCC)ccc5n5c4c1n2[C@H]1C[C@](O)(C(=O)NCCOCCOCCOCC(=O)N[C@H](C(=O)N2C[C@@H](O)C[C@H]2C(=O)N[C@@H](C)c2ccc(-c4scnc4C)cc2)C(C)(C)C)[C@]5(C)O1)CNC3=O | inactive | inactive | inactive
2 | inactive | inactive | CCSCc1ccc2c(c1)c1c3c(c4c5cc(CSCC)ccc5n5c4c1n2[C@H]1C[C@](O)(C(=O)OC)[C@]5(C)O1)CNC3=O |  |  | 
